In paper PMC11219355 (Heliyon, 2024):

What was measured:
RAW 264.7 cells = test: RAW 264.7 cytotoxicity assay; type: cell-based, Murine; details: RAW 264.7, MTT, peptide 1000 μg/mL, 24 h
Method in brief: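 Murine macrophages were grown in DMEM plus 10 % heat-inactivated FBS and 1 % antibiotic-antimycotic (37 °C, 5 % CO2) and seeded overnight at 2 × 10⁴ cells/well. Peptide was added at 1000 μg/mL final for 24 h. MTT was added at 0.5 mg/mL final in fresh medium for 30 min. Formazan was dissolved in DMSO and read at OD570. Viability was expressed versus untreated cells. Three repeats, mean ± SD.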

[1] = system: C. acnes, S. aureus and MRSA; test: Antibacterial growth inhibition, stated as one range over the three strains; type: cell-based, Cutibacterium acnes; Staphylococcus aureus; details: peptide 1000 μg/mL
Method in brief: (§1)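 Inocula: C. acnes grown anaerobically in Schaedler broth at 37 °C for 72 h and adjusted to OD600 0.1. S. aureus and MRSA single colonies grown in nutrient broth at 37 °C for 18 h and adjusted to OD600 0.001. Suspensions were mixed 1:1 with peptide (1000 μg/mL) or ampicillin/clindamycin (500 μg/mL) solutions. Untreated culture served as 0 % inhibition. Three repeats, mean ± SD.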

[2] = system: Cutibacterium acnes (DMST 14916); test: Antibacterial growth inhibition; type: cell-based; details: C. acnes; antibiotic 500 μg/mL; 37 °C, 18–22 h, OD600
Method in brief: as §1

[3] = system: Staphylococcus aureus (ATCC 25923); test: Antibacterial growth inhibition; type: cell-based; details: S. aureus; antibiotic 500 μg/mL; 37 °C, 18–22 h, OD600
Method in brief: as §1

[4] = system: methicillin-resistant Staphylococcus aureus (MRSA) (DMST 20646); test: Antibacterial growth inhibition; type: cell-based; details: antibiotic 500 μg/mL, 37 °C, 18–22 h, OD600
Method in brief: as §1

Molecule	reduction in cell viability (RAW 264.7 cells) [%]	relative antibacterial potency among the 8 peptides, in words [1]	growth inhibition [2] [%]	growth inhibition [3] [%]	growth inhibition [4] [%]
RKLLEGEE [RE8]	~15				
IIDVKMLS [IS8]		least potent peptide			
CC1(C)S[C@@H]2[C@H](NC(=O)[C@H](N)c3ccccc3)C(=O)N2[C@H]1C(=O)O [ampicillin]			92.92	97.85	100.00
CCC[C@@H]1C[C@@H](C(=O)N[C@@H]([C@H]2O[C@H](SC)[C@H](O)[C@@H](O)[C@H]2O)[C@H](C)Cl)N(C)C1 [clindamycin]			100.00	96.35	51.86
